Active and inactive are the calls of the source. The calls are words filed in the database; no cut-off is given here.
Legend:
LNCaP = assay: Cytotoxicity against human LNCAP cells assessed as reduction in cell viability up to 5 uM after 72 hrs by CellTiter96 AQueous one solution cell proliferation assay; type: functional, cell-based
Method in brief: (§1)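 Cells in RPMI with 5% fetal calf serum, glutamine, nonessential amino acids, pyruvate, HEPES, 2-mercaptoethanol and antibiotics. Seeded at 10 000 (LNCaP) or 5000 (others) and grown overnight at 37 °C, then exposed to compound in DMSO, triplicate wells, 72 h. Read by MTS at 490 nm after 2 h. % cytotoxicity = (A medium − A treatment)/A medium × 100.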

ACHN = assay: Cytotoxicity against human ACHN cells assessed as reduction in cell viability up to 5 uM after 72 hrs by CellTiter96 AQueous one solution cell proliferation assay; type: functional, cell-based; method in brief: as §1
CWR22R = assay: Cytotoxicity against human 22Rv1 cells assessed as reduction in cell viability up to 5 uM after 72 hrs by CellTiter96 AQueous one solution cell proliferation assay; type: functional, cell-based; method in brief: as §1
M14 = assay: Cytotoxicity against human M14 cells assessed as reduction in cell viability up to 5 uM after 72 hrs by CellTiter96 AQueous one solution cell proliferation assay; type: functional, cell-based
Method in brief: (§2)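 Melanoma cells in DMEM-based medium (5% fetal calf serum, glutamine, nonessential amino acids, pyruvate, HEPES, 2-mercaptoethanol, antibiotics). 5000 cells were grown overnight at 37 °C, then exposed to compound in DMSO in triplicate wells for 72 h. MTS absorbance at 490 nm after 2 h. % cytotoxicity = (A medium − A treatment)/A medium × 100.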

SK-MEL-28 = assay: Cytotoxicity against human SK-MEL-28 cells assessed as reduction in cell viability up to 5 uM after 72 hrs by CellTiter96 AQueous one solution cell proliferation assay; type: functional, cell-based; method in brief: as §2
HFF = assay: Cytotoxicity against HFF cells assessed as reduction in cell viability up to 5 uM after 72 hrs by CellTiter96 AQueous one solution cell proliferation assay; type: cell-based; details: human; method in brief: as §1

Compound	Activity (LNCaP)	Activity (ACHN)	Activity (CWR22R)	Activity (M14)	Activity (SK-MEL-28)	Activity (HFF)
CC1=C(C)C(=O)O[C@@H]([C@](C)(O)[C@]2(O)CC[C@@]3(O)[C@@H]4C[C@@H](O)[C@@]5(O)CC=CC(=O)[C@]5(C)[C@H]4CC[C@]23C)C1	inactive	inactive	inactive	inactive	inactive	Non-Toxic
CC1=C(C)C(=O)O[C@@H]([C@](C)(O)C2=CC[C@@]3(O)[C@@H]4C[C@H]5O[C@]56[C@@H](O)C=CC(=O)[C@]6(C)[C@H]4CC[C@]23C)C1	inactive	inactive	inactive	inactive	inactive	Non-Toxic
CC1=C(C)C(=O)O[C@@H]([C@](C)(O)C2=CC[C@@]3(O)[C@@H]4C[C@H]5O[C@]56CC=CC(=O)[C@]6(C)[C@H]4CC[C@]23C)C1	inactive	inactive	inactive	inactive	inactive	Non-Toxic
CC1=C(C)C(=O)O[C@@H]([C@](C)(O)[C@]2(O)CC[C@@]3(O)[C@@H]4C[C@H](Cl)[C@]5(O)CC=CC(=O)[C@]5(C)[C@H]4CC[C@]23C)C1	inactive	inactive	inactive	inactive	inactive	Non-Toxic
C[C@H]1C(=O)OC[C@H]1C[C@@H](O)[C@](C)(O)[C@]1(O)CC[C@@]2(O)[C@@H]3CC=C4C=CCC(=O)[C@]4(C)[C@H]3CC[C@]12C	inactive	inactive	inactive	inactive	inactive	Non-Toxic
C[C@H]1C(=O)OC[C@H]1C[C@@H](O)[C@](C)(O)[C@H]1CC[C@@]2(O)[C@@H]3CC=C4CC=CC(=O)[C@]4(C)[C@H]3CC[C@]12C	inactive	inactive	inactive	inactive	inactive	Non-Toxic
C[C@H]1C(=O)O[C@@H]([C@](C)(O)[C@H]2CC[C@@]3(O)[C@@H]4CC=C5CC=CC(=O)[C@]5(C)[C@H]4CC[C@]23C)[C@@H](O)[C@@H]1CO	inactive	inactive	inactive	inactive	inactive	Non-Toxic
CO[C@]12CC=CC(=O)[C@]1(C)[C@H]1CC[C@]3(C)[C@](O)([C@@](C)(O)[C@H]4CC(C)=C(C)C(=O)O4)CC[C@@]3(O)[C@@H]1C[C@H]2O	inactive	inactive	inactive	inactive	inactive	Non-Toxic
C[C@H]1C(=O)OC[C@H]1C[C@@H](O)[C@](C)(O)[C@]1(O)CC[C@@]2(O)[C@@H]3C[C@H]4O[C@]45CC=CC(=O)[C@]5(C)[C@H]3CC[C@]12C	inactive	inactive	inactive	inactive	inactive	Non-Toxic
C[C@H]1C(=O)OC[C@H]1C[C@@H](O)[C@](C)(O)[C@]1(O)CC[C@@]2(O)[C@@H]3CC=C4CC=CC(=O)[C@]4(C)[C@H]3CC[C@]12C	inactive	inactive	inactive	inactive	inactive	Non-Toxic
